According to ChEMBL document CHEMBL3526066, “In vitro metabolism of 17-(dimethylaminoethylamino)-17-demethoxygeldanamycin in human liver microsomes” (Drug Metab Dispos, 2011):

What was measured:
[1] = Terminal half life in human; format: ADME, organism-based; conditions: in vivo, read-out: beta t1/2 (converted)
[2] = target: Cytochrome P450 2C9 (Homo sapiens, UniProt P11712); assay: Drug metabolism assessed as human recombinant CYP2C9-mediated oxidative metabolism at 1 uM by liquid chromatography-tandem mass spectrometry; format: ADME; conditions: recombinant enzyme
Cytochrome P450 2C9, sequence (P11712 whole entry): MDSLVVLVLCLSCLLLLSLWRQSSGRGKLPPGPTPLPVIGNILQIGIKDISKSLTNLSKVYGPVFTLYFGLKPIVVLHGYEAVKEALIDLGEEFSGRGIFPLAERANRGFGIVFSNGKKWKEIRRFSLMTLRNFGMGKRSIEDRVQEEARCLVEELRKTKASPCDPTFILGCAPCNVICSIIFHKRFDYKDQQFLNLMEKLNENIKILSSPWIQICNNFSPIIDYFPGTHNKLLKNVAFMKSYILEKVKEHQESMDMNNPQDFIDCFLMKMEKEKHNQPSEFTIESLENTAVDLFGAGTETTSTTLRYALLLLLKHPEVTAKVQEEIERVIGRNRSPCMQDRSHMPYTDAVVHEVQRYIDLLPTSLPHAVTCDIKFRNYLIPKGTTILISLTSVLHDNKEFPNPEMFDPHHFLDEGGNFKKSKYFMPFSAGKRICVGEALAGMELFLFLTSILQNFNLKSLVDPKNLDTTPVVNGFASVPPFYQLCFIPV

[3] = test system: Liver microsome; assay: Drug metabolism in human liver microsomes assessed as (4E,6Z,8S,9S,10E,12S,13R,14S,16R)-19-(2-(dimethylamino)ethylamino)-13,14-dihydroxy-8-methoxy-4,10,12,16-tetramethyl-3,20,22-trioxo-2-azabicyclo[16.3.1]docosa-1(21),4,6,10,18-pentaen-9-yl carbamate formation at 37 degC in presence of reduced GSH by liquid chromatography-tandem mass spectrometry; format: ADME; conditions: read-out: Km(app)
[4] = test system: Liver microsome; assay: Drug metabolism in human liver microsomes assessed as (4E,6Z,8S,9S,10E,12S,13R,14S,16R)-19-(2-(dimethylamino)ethylamino)-8,13-dihydroxy-14-methoxy-4,10,12,16-tetramethyl-3,20,22-trioxo-2-azabicyclo[16.3.1]docosa-1(21),4,6,10,18-pentaen-9-yl carbamate formation at 1 uM 17-DMAG by liquid chromatography-tandem mass spectrometry in presence of 1 uM ketoconazole CYP3A inhibitor; format: ADME
[5] = target: Cytochrome P450 2E1 (Homo sapiens, UniProt P05181); assay: Drug metabolism assessed as human recombinant CYP2E1-mediated oxidative metabolism at 1 uM by liquid chromatography-tandem mass spectrometry; format: ADME; conditions: recombinant enzyme
Cytochrome P450 2E1, sequence (P05181 whole entry): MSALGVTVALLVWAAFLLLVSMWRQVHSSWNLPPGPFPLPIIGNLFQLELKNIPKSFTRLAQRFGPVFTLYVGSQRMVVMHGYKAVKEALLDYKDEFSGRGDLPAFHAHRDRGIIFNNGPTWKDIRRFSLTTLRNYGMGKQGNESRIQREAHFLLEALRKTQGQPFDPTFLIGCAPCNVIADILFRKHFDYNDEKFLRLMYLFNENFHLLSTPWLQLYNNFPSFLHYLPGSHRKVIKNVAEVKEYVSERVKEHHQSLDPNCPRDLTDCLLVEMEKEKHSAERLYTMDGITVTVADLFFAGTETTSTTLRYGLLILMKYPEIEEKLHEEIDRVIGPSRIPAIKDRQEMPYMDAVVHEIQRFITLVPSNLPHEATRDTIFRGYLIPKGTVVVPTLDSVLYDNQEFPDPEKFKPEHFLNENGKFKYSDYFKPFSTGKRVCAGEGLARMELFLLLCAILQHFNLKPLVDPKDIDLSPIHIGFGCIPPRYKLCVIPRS

[6] = target: T1, Cytochrome P450 2B6 (Homo sapiens, UniProt P20813); assay: Drug metabolism assessed as human recombinant CYP2B6-mediated oxidative metabolism at 1 uM by liquid chromatography-tandem mass spectrometry; format: ADME; conditions: recombinant enzyme
T1 sequence (P20813 whole entry): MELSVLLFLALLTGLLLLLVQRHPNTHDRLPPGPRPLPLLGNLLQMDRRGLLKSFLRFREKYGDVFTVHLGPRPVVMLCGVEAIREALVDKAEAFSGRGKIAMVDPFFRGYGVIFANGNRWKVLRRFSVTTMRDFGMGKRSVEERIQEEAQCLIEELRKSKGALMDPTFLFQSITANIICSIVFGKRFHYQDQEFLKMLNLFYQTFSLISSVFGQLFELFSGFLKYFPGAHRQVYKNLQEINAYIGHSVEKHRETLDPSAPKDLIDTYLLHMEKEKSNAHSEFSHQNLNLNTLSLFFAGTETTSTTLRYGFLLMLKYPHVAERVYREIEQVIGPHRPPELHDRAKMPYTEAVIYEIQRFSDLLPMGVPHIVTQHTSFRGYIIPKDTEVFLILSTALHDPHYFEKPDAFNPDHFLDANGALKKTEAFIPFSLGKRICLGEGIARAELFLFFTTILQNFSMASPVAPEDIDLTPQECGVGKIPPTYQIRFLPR

[7] = Total clearance in human; format: ADME, organism-based; conditions: in vivo
[8] = Drug metabolism in human liver microsomes assessed as stability after 2 hrs relative to control by liquid chromatography-tandem mass spectrometry; format: ADME; conditions: read-out: Stability
Procedure, shortened: (§1)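 Pooled human liver microsomes (1 mg/ml) were incubated at 37°C with substrate (5 µM final), 1 mM β-NADPH and 3.3 mM MgCl2 in 0.1 M phosphate buffer, with or without 5 mM reduced GSH. Aliquots were taken from 1 to 120 min and quenched in ice-cold acetonitrile containing internal standard. LC-MS/MS peak-area ratios to internal standard were normalised to the 1-min sample.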

[9] = target: Cytochrome P450 3A5 (Homo sapiens, UniProt P20815); assay: Drug metabolism assessed as human recombinant CYP3A5-mediated (4E,6Z,8S,9S,10E,12S,13R,14S,16R)-19-(2-(dimethylamino)ethylamino)-13-hydroxy-8,14-dimethoxy-4,10,12,16-tetramethyl-3,20,22-trioxo-2-azabicyclo[16.3.1]docosa-1(21),4,6,10,18-pentaen-9-yl carbamate formation at 1 uM relative to CYP3A4; format: ADME; conditions: recombinant enzyme
Cytochrome P450 3A5, sequence (P20815 whole entry): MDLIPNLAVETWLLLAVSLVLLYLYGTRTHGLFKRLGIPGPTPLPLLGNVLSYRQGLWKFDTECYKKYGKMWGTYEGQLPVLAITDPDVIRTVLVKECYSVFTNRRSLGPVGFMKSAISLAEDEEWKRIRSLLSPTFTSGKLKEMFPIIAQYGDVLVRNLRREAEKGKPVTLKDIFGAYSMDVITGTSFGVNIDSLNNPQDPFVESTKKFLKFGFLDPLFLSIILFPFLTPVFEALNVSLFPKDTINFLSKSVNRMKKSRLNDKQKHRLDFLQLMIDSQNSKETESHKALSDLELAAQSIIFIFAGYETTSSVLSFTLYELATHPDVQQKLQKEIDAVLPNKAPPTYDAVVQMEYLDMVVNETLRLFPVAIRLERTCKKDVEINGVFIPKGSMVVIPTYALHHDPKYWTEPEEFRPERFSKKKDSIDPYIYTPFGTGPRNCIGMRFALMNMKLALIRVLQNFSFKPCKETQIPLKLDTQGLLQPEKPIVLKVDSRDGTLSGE

[10] = test system: Liver microsome; assay: Metabolic stability in human liver microsomes at 5 uM by liquid chromatography-tandem mass spectrometry; format: ADME; procedure, shortened: as §1
[11] = test system: Liver microsome; assay: Drug metabolism in human liver microsomes assessed as (4E,6Z,8S,9S,10E,12S,13R,14S,16R)-19-(2-(dimethylamino)ethylamino)-13-hydroxy-10-(hydroxymethyl)-8,14-dimethoxy-4,12,16-trimethyl-3,20,22-trioxo-2-azabicyclo[16.3.1]docosa-1(21),4,6,10,18-pentaen-9-yl carbamate formation at 37 degC in presence of reduced GSH by liquid chromatography-tandem mass spectrometry; format: ADME; conditions: read-out: Km(app)
[12] = test system: Liver microsome; assay: Drug level in human liver microsomes treated with 1 uM 17-DMAG by liquid chromatography-tandem mass spectrometry in presence of 1 uM quinidine CYP2D6 inhibitor; format: ADME
Procedure, shortened: (§2)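 Pooled HLMs in 0.1 M phosphate buffer pH 7.4 with 1 mM β-NADPH, 3.3 mM MgCl2 and the selective inhibitor were preincubated 3 min at 37°C in a shaking water bath. 17-DMAG (1 µM final) was then added and incubated 20 min at 37°C, with parallel no-inhibitor controls. M1, M2, M3, M4 and M6 were quantified by LC-MS/MS MRM. Inhibition was taken as the ratio of metabolite formed with versus without inhibitor.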

[13] = test system: Liver microsome; assay: Drug level in human liver microsomes treated with 1 uM 17-DMAG by liquid chromatography-tandem mass spectrometry in presence of 1 uM tranylcypromine CYP2A6 inhibitor; format: ADME; procedure, shortened: as §2
[14] = target: T2, Cytochrome P450 2A6 (Homo sapiens, UniProt P11509); assay: Drug level assessed as human recombinant CYP2A6-mediated oxidative metabolism treated with 1 uM 17-DMAG relative to CYP3A4; format: ADME; conditions: recombinant enzyme
T2 sequence (P11509 whole entry): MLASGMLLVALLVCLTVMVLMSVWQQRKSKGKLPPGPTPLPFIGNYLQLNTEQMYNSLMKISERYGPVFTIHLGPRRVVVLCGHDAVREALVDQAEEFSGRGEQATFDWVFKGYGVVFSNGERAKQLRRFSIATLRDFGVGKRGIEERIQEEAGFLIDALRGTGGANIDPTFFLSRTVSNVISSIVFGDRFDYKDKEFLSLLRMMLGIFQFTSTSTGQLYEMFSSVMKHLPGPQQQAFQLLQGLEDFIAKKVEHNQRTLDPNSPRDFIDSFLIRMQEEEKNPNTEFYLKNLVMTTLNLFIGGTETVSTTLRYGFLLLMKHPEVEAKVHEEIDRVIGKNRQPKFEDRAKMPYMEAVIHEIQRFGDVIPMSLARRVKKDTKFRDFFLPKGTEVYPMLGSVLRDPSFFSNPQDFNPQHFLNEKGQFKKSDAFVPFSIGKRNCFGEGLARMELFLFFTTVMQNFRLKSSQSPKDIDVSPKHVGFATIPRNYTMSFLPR
Procedure, shortened: (§3)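 Recombinant human P450 (E. coli-expressed, coexpressed with cytochrome b5), 20 pmol per 200 µl incubation with 0.2 mg reduced β-NADPH and 3.3 mM MgCl2 in 0.1 M phosphate buffer pH 7.4. Preincubated at 37°C in a shaking water bath, then 1 µM 17-DMAG added. E. coli control microsomes lacking P450 cDNA served as negative control. Metabolite (M1–M4, M6) formation rates were read by LC-MS/MS MRM and expressed as percent of the CYP3A4 rate.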

[15] = target: Cytochrome P450 3A4 (Homo sapiens, UniProt P08684); assay: Drug level assessed as human recombinant CYP3A4-mediated oxidative metabolism treated with 1 uM 17-DMAG after 30 mins by liquid chromatography-tandem mass spectrometry; format: ADME; conditions: recombinant enzyme, 0.5 h; procedure, shortened: as §3
Cytochrome P450 3A4, sequence (P08684 whole entry): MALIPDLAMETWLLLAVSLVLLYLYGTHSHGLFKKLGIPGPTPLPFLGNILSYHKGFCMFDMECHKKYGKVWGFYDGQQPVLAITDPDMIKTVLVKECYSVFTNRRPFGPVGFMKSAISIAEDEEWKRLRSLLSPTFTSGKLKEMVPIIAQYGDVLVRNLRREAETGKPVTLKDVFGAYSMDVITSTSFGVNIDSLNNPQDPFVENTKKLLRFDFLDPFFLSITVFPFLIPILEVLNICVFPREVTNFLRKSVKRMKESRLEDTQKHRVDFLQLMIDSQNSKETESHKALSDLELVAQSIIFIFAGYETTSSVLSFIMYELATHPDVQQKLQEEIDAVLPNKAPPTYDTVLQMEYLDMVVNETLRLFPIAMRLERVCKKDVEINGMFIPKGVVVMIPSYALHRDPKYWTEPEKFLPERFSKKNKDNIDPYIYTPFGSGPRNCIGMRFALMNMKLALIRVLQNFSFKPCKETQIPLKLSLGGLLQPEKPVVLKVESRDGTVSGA

[16] = target: Cytochrome P450 2C19 (Homo sapiens, UniProt P33261); assay: Drug level assessed as human recombinant CYP2C19-mediated oxidative metabolism treated with 1 uM 17-DMAG relative to CYP3A4; format: ADME; conditions: recombinant enzyme; procedure, shortened: as §3
Cytochrome P450 2C19, sequence (P33261 whole entry): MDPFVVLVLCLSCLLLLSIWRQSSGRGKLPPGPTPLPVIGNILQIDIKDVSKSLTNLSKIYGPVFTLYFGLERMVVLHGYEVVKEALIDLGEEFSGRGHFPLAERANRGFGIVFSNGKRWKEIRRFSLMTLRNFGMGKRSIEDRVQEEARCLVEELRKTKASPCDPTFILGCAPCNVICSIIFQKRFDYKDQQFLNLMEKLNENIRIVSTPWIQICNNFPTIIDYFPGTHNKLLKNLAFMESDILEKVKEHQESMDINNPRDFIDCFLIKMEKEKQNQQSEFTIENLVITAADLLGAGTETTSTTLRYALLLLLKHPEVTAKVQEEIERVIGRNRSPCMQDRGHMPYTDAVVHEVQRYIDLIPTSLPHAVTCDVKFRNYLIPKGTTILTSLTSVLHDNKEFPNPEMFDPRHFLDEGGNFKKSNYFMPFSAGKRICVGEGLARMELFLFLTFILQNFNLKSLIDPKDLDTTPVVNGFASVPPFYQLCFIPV

[17] = target: T3, Cytochrome P450 2C8 (Homo sapiens, UniProt P10632); assay: Drug level assessed as human recombinant CYP2C8-mediated oxidative metabolism treated with 1 uM 17-DMAG relative to CYP3A4; format: ADME; conditions: recombinant enzyme; procedure, shortened: as §3
T3 sequence (P10632 whole entry): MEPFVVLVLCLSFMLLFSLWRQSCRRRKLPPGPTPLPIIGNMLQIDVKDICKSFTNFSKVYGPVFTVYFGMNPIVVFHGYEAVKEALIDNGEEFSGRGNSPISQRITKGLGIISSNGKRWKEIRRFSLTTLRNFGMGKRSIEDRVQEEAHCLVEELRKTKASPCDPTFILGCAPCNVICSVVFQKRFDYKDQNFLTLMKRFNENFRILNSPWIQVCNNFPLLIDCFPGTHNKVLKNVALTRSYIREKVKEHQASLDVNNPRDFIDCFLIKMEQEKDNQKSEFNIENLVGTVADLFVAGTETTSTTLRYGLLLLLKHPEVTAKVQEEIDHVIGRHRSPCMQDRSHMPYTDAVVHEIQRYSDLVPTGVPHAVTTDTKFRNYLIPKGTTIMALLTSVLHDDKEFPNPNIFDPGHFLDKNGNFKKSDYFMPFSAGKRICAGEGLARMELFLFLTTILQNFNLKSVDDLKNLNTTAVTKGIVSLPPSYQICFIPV

[18] = test system: Liver microsome; assay: Drug level in human liver microsomes treated with 1 uM 17-DMAG by liquid chromatography-tandem mass spectrometry in presence of 10 uM diethyldithiocarbamate CYP2E1 inhibitor; format: ADME; procedure, shortened: as §2
[19] = test system: Liver microsome; assay: Drug level in human liver microsomes treated with 1 uM 17-DMAG by liquid chromatography-tandem mass spectrometry in presence of 10 uM alpha-naphthoflavone CYP1A2 inhibitor; format: ADME; procedure, shortened: as §2
[20] = test system: Liver microsome; assay: Drug level in human liver microsomes treated with 1 uM 17-DMAG by liquid chromatography-tandem mass spectrometry in presence of 10 uM ticlopidine CYP2B6 inhibitor; format: ADME; procedure, shortened: as §2
[21] = test system: Liver microsome; assay: Drug level in human liver microsomes treated with 1 uM 17-DMAG by liquid chromatography-tandem mass spectrometry in presence of 1 uM quercetin CYP2C8 inhibitor; format: ADME; procedure, shortened: as §2
[22] = test system: Liver microsome; assay: Retention time in human liver microsomes treated with 10 uM […] after 2 hrs by liquid chromatography-tandem mass spectrometry; format: ADME
Procedure, shortened: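 17-DMAG (10 µM initial) was incubated with HLMs (1 mg/ml) in 0.1 M phosphate buffer with 3.3 mM MgCl2 and 1 mM β-NADPH at 37°C for 2 h alongside negative controls, then quenched with ice-cold acetonitrile. Samples were run on a C18 column with a 0.1% formic acid/ammonium formate–acetonitrile gradient (10–90% B in 10 min) using MS full scan, MRM, EPI and MS3 scans.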

[23] = target: Cytochrome P450 2D6 (Homo sapiens, UniProt P10635); assay: Drug level assessed as human recombinant CYP2D6-mediated oxidative metabolism treated with 1 uM 17-DMAG relative to CYP3A4; format: ADME; conditions: recombinant enzyme; procedure, shortened: as §3
Cytochrome P450 2D6, sequence (P10635 whole entry): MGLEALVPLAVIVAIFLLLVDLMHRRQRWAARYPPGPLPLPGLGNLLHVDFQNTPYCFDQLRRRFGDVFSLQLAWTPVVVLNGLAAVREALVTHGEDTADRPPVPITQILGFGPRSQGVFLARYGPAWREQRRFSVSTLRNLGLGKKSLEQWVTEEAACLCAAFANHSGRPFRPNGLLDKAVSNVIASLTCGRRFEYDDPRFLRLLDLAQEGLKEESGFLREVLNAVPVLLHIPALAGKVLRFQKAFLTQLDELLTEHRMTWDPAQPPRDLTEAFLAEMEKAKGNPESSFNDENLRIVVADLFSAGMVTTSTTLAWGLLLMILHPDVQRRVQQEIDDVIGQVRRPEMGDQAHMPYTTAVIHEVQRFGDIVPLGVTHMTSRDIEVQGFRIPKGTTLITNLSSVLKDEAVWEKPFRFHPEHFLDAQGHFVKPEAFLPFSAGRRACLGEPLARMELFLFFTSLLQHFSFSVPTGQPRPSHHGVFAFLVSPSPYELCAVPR

[24] = target: T4, Cytochrome P450 1A2 (Homo sapiens, UniProt P05177); assay: Drug level assessed as human recombinant CYP1A2-mediated oxidative metabolism treated with 1 uM 17-DMAG relative to CYP3A4; format: ADME; conditions: recombinant enzyme; procedure, shortened: as §3
T4 sequence (P05177 whole entry): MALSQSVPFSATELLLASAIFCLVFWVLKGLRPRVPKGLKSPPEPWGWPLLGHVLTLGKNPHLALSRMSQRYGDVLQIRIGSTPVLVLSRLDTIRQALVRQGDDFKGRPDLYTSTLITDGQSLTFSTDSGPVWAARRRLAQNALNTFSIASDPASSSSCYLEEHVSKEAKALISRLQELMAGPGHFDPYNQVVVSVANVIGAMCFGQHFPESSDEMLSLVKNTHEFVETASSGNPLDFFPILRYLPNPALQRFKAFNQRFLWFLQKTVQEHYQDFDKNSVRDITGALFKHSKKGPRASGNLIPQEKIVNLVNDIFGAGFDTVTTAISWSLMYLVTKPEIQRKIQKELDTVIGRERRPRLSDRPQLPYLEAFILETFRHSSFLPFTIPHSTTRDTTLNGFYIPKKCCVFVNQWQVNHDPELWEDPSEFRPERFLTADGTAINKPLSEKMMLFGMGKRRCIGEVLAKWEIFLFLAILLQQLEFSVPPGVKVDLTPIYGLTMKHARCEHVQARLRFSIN

[25] = test system: Liver microsome; assay: Drug level in human liver microsomes treated with 1 uM 17-DMAGby liquid chromatography-tandem mass spectrometry in presence of 1 uM sulfaphenazole CYP2C9 inhibitor; format: ADME; procedure, shortened: as §2

## CO[C@H]1/C=C\C=C(/C)C(=O)NC2=CC(=O)C(NCCN(C)C)=C(C[C@@H](C)C[C@H](OC)[C@H](O)[C@@H](C)/C=C(\C)[C@@H]1OC(N)=O)C2=O (stereo in doubt) [ALVESPIMYCIN]
[1]
  half-life: 16 h
[2]
  Drug metabolism: metabolite_not_detected
[3]
  Km: 7.83 µM
[4]
  Drug metabolism: metabolite_not_detected
[5]
  Drug metabolism: metabolite_not_detected
[6]
  Drug metabolism: metabolite_not_detected
[7]
  clearance: 123 mL/min
[8]
  remaining at 2 h: 24%
[9]
  Drug metabolism: metabolite_not_detected
[10]
  Stability: Stable
[11]
  Km: 6.61 µM

## CO[C@H]1/C=C\C=C(/C)C(=O)NC2=CC(=O)C(NC(O)CN(C)C)=C(C[C@@H](CO)C[C@H](OC)[C@H](O)[C@@H](CO)/C=C(\C)[C@@H]1OC(N)=O)C2=O (stereo not given in full)
[12]
  Drug metabolism: metabolite_detected
[13]
  Drug metabolism: metabolite_detected
[14]
  Drug metabolism: metabolite_detected
[15]
  Drug metabolism: metabolite_detected
[16]
  Drug metabolism: metabolite_detected
[17]
  Drug metabolism: metabolite_detected
[18]
  Drug metabolism: metabolite_detected
[19]
  Drug metabolism: metabolite_detected
[20]
  Drug metabolism: metabolite_detected
[21]
  Drug metabolism: metabolite_detected
[22]
  Retention_time: 6.8 min
[23]
  Drug metabolism: metabolite_detected
[24]
  Drug metabolism: metabolite_detected
[25]
  Drug metabolism: metabolite_detected
